Data reported in ChEMBL document CHEMBL5661979, “Pharmacological inhibition of BMK1 suppresses tumor growth through promyelocytic leukemia protein” (Cancer Cell, 2010).

Key:
Activated CDC42 kinase 1 = Activated CDC42 kinase 1 (Homo sapiens, UniProt Q07912); assay: Inhibition of TNK2 (unknown origin) assessed as remaining activity at 10 uM by ATP-competition binding assay relative to control
[1] = Inhibition of PKD1/2 in human HeLa cells lysate pre incubated for 15 mins followed by ATP acyl phosphate probe addition and measured after 10 mins by LC-MS/MS analysis; format: subcellular
[2] = biological target: Serine/threonine-protein kinase 3 (Homo sapiens, UniProt Q13188); assay: Inhibition of MST2 in human HeLa cells lysate pre incubated for 15 mins followed by ADP acyl phosphate probe addition and measured after 10 mins by LC-MS/MS analysis; format: subcellular
[3] = biological target: Serine/threonine-protein kinase 38-like (Homo sapiens, UniProt Q9Y2H1); assay: Inhibition of NDR2 in human HeLa cells lysate pre incubated for 15 mins followed by ADP acyl phosphate probe addition and measured after 10 mins by LC-MS/MS analysis; format: subcellular
[4] = biological target: T1, Dual specificity mitogen-activated protein kinase kinase 7 (Homo sapiens) (UniProt O14733); assay: Inhibition of MAP2K7 in human HeLa cells lysate at 50 uM pre incubated for 15 mins followed by ADP acyl phosphate probe addition and measured after 10 mins by LC-MS/MS analysis relative to control; format: subcellular; conditions: time 25.0 min
T1 sequence (whole entry): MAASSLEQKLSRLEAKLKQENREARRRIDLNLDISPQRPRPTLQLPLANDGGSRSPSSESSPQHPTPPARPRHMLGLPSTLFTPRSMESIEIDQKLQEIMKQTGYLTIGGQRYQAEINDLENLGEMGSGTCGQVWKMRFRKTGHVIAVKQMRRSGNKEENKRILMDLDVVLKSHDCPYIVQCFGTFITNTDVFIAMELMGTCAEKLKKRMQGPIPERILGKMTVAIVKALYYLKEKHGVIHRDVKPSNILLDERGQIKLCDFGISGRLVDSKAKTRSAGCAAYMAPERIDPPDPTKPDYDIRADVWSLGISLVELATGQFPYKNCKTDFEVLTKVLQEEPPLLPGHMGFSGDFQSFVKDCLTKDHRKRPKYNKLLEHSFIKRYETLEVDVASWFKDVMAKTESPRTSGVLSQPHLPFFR

[5] = biological target: Ribosomal protein S6 kinase alpha-1 (Homo sapiens, UniProt Q15418); assay: Inhibition of RSK1 domain 2 K2 site in human HeLa cells lysate at 2 uM pre incubated for 15 mins followed by ADP acyl phosphate probe addition and measured after 10 mins by LC-MS/MS analysis relative to control; format: subcellular; conditions: time 25.0 min
[6] = biological target: Calcium/calmodulin-dependent protein kinase kinase 1 (Homo sapiens, UniProt Q8N5S9); assay: Inhibition of CAMKK1 in human HeLa cells lysate at 2 uM pre incubated for 15 mins followed by ADP acyl phosphate probe addition and measured after 10 mins by LC-MS/MS analysis relative to control; format: subcellular; conditions: time 25.0 min
Summary of the method: (§1)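 KiNativ profiling in HeLa lysate (5 mg/mL total protein). Lysate incubated 15 min with inhibitor at 50, 10, 2, 0.8 or 0 μM. ATP or ADP acylphosphate probe then added (5 μM final) and reacted 10 min. Reaction stopped with urea and analysed by targeted MS, using up to four fragment ions per kinase peptide-probe conjugate. % inhibition taken against untreated lysate. Run in duplicate.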

[7] = biological target: Cyclin-dependent kinase 2 (Homo sapiens, UniProt P24941); assay: Inhibition of CDK2 K2 site in human HeLa cells lysate at 2 uM pre incubated for 15 mins followed by ADP acyl phosphate probe addition and measured after 10 mins by LC-MS/MS analysis relative to control; format: subcellular; conditions: time 25.0 min; summary of the method: as §1
[8] = biological target: Mitogen-activated protein kinase kinase kinase 20 (Homo sapiens, UniProt Q9NYL2); assay: Inhibition of ZAK in human HeLa cells lysate at 50 uM pre incubated for 15 mins followed by ATP acyl phosphate probe addition and measured after 10 mins by LC-MS/MS analysis relative to control; format: subcellular; conditions: time 25.0 min
[9] = biological target: Serine/threonine-protein kinase ATR (Homo sapiens, UniProt Q13535); assay: Inhibition of ATR in human HeLa cells lysate at 10 uM pre incubated for 15 mins followed by ATP acyl phosphate probe addition and measured after 10 mins by LC-MS/MS analysis relative to control; format: subcellular; conditions: time 25.0 min
Summary of the method: (§2)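 KiNativ-type profiling in HeLa lysate (5 mg/mL total protein). Lysate preincubated 15 min with inhibitor at 50, 10, 2, 0.8 or 0 μM, then ATP or ADP acylphosphate probe added (5 μM final) for 10 min. Reaction stopped with urea and analysed by targeted MS, using up to four fragment ions per kinase peptide-probe conjugate. % inhibition calculated against untreated lysate. Duplicate reactions.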

[10] = biological target: T2, Aurora kinase A (Homo sapiens) (UniProt O14965); assay: Inhibition of AurA in human HeLa cells lysate at 10 uM pre incubated for 15 mins followed by ATP acyl phosphate probe addition and measured after 10 mins by LC-MS/MS analysis relative to control; format: subcellular; conditions: time 25.0 min; summary of the method: as §2
T2 sequence (whole entry): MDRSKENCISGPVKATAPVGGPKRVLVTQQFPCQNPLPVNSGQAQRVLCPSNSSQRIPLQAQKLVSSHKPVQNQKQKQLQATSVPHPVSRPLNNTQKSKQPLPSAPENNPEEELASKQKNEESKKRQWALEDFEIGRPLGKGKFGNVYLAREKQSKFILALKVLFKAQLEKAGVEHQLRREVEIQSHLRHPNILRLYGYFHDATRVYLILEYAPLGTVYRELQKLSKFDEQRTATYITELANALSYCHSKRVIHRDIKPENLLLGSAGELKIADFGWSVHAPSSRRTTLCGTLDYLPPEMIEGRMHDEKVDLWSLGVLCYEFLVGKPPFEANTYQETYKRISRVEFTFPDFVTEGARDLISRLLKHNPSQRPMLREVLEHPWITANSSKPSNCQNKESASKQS

[11] = biological target: T3, Serine/threonine-protein kinase 4 (Homo sapiens) (UniProt Q13043); assay: Inhibition of MST1 in human HeLa cells lysate at 2 uM pre incubated for 15 mins followed by ATP acyl phosphate probe addition and measured after 10 mins by LC-MS/MS analysis relative to control; format: subcellular; conditions: time 25.0 min
T3 sequence (whole entry): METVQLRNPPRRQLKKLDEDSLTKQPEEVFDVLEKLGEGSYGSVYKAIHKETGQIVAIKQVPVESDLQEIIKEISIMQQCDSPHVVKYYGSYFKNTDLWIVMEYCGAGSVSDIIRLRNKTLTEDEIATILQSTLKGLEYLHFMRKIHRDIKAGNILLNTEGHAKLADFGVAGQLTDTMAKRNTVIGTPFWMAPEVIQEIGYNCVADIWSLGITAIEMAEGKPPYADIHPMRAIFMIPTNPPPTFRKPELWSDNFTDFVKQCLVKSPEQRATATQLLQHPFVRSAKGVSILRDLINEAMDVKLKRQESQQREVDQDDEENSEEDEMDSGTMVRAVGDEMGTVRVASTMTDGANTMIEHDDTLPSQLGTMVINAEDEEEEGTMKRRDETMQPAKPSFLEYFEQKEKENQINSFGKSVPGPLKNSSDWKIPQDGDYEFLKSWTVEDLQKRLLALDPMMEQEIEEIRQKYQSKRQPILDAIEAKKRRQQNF

Sequence of Mitogen-activated protein kinase kinase kinase 20 (Q9NYL2 2-800 limits assumed): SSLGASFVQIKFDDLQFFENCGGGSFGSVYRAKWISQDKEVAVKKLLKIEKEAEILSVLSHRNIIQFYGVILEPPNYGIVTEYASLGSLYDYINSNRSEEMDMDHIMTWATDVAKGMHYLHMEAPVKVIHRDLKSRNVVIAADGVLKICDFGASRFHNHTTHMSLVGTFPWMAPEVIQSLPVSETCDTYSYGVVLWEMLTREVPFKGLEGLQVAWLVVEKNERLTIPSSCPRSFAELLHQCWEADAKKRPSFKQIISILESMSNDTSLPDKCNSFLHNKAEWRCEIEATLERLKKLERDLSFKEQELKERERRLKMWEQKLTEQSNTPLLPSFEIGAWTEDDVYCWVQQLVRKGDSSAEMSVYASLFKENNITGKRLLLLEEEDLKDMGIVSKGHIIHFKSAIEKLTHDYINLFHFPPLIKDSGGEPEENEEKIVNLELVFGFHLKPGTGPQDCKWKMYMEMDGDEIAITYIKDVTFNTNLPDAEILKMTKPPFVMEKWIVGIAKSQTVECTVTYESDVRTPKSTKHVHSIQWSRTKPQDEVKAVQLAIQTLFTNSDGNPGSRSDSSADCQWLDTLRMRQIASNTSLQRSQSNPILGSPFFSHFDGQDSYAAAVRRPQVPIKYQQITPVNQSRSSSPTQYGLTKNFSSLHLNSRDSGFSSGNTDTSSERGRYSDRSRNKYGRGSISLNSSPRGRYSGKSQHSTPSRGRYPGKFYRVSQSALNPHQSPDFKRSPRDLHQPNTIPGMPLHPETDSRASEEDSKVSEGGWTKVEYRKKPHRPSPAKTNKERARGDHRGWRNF
Sequence of Ribosomal protein S6 kinase alpha-1 (Q15418 whole entry, the tested form may be a part): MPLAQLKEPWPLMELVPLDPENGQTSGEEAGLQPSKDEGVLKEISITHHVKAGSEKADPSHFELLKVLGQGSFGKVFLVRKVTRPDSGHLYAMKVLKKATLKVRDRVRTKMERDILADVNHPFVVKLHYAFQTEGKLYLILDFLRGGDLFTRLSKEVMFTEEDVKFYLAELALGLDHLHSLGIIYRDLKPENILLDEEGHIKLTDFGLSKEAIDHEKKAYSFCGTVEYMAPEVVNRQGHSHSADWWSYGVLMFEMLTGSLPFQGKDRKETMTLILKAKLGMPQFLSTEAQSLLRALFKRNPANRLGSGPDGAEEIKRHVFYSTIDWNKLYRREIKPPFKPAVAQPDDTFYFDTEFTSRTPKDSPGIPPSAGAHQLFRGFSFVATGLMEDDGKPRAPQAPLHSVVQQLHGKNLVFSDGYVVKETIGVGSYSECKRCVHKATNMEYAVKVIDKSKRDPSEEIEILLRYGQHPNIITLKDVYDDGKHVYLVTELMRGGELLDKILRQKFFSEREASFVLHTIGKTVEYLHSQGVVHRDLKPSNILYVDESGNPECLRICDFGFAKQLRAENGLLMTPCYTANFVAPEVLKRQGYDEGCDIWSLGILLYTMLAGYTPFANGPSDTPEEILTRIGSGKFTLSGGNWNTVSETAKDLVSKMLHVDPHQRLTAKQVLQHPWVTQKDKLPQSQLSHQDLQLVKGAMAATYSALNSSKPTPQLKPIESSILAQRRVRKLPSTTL
Sequence of Calcium/calmodulin-dependent protein kinase kinase 1 (Q8N5S9 whole entry, looked up, the tested form may be a part): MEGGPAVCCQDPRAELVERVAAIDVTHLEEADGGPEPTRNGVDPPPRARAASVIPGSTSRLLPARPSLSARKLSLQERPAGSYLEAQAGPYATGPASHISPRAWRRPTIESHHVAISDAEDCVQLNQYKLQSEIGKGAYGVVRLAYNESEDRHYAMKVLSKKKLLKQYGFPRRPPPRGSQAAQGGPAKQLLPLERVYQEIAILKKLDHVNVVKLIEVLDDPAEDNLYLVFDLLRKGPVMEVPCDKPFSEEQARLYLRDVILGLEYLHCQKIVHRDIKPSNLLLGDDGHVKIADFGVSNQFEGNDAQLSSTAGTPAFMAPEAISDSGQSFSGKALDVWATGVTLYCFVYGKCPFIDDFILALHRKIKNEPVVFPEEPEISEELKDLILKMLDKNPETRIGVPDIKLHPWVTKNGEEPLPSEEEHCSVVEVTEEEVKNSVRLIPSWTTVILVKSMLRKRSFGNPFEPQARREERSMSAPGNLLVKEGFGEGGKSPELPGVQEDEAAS
Sequence of Activated CDC42 kinase 1 (Q07912 whole entry, looked up): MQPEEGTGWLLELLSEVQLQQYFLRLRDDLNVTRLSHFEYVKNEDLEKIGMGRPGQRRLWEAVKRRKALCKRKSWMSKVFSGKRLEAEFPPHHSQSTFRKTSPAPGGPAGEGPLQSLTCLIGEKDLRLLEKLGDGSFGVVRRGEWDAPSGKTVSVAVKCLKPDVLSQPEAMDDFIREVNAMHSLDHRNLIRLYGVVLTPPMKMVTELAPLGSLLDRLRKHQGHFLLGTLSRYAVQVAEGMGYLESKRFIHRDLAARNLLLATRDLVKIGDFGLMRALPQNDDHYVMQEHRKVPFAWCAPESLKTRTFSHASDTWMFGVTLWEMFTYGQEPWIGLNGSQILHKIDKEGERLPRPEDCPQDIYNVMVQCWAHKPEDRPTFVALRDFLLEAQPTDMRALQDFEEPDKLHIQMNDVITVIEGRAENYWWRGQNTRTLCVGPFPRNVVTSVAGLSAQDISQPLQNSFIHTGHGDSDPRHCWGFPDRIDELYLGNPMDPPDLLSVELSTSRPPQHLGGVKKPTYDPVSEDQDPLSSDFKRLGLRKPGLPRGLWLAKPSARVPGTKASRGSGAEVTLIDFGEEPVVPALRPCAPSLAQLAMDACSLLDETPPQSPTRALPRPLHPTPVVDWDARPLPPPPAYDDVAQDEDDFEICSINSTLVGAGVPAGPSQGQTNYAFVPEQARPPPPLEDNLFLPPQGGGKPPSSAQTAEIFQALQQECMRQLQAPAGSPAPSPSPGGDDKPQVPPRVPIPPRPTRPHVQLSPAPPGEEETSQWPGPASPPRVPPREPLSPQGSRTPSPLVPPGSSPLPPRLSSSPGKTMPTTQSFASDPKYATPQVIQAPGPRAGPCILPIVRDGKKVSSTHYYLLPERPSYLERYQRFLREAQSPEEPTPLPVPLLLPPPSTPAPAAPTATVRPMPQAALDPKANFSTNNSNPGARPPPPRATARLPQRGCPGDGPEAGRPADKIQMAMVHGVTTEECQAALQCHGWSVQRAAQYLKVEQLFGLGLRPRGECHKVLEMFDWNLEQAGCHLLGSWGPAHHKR
Sequence of Serine/threonine-protein kinase 3 (Q13188 whole entry): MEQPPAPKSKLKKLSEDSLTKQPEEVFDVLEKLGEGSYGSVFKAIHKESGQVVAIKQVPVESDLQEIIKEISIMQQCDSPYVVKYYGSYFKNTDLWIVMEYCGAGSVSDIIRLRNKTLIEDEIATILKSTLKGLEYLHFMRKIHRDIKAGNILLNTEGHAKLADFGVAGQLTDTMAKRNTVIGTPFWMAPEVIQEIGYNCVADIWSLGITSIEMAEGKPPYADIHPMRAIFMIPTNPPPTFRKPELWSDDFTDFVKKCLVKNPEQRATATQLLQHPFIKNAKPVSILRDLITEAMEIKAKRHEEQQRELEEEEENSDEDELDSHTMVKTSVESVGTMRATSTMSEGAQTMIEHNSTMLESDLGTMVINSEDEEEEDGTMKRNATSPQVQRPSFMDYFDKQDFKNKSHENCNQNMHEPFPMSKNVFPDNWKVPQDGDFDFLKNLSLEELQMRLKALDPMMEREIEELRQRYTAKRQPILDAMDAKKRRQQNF
Sequence of Serine/threonine-protein kinase 38-like (Q9Y2H1 whole entry): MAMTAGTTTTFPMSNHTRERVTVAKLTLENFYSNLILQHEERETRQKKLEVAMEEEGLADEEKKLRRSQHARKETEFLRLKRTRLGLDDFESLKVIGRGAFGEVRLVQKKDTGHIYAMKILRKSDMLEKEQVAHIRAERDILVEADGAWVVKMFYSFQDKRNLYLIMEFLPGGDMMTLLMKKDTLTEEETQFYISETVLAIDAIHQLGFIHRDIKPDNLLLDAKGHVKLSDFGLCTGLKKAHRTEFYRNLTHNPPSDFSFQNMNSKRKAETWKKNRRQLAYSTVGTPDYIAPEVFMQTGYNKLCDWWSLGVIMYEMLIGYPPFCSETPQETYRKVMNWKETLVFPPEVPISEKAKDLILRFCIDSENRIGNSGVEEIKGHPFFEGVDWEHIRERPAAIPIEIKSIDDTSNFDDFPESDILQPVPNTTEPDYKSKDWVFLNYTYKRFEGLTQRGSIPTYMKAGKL

CCOc1cc(N2CCC(O)CC2)ccc1Nc1ncc2c(n1)N(C)c1ccccc1C(=O)N2C
Activity (Activated CDC42 kinase 1): 17% | IC50 [1]: > 50 µM | IC50 [2]: > 50 µM | IC50 [3]: > 50 µM | inhibition [4]: 4.2% | inhibition [5]: -6.4% | inhibition [6]: -5.2% | inhibition [7]: 9.8% | inhibition [8]: 33.3% | inhibition [9]: 6.7% | inhibition [10]: 2.3% | inhibition [11]: 2.2%
